In brackets after ≈: the same amount, converted by molar mass. Activity calls are given as the source filed them. The rule behind the calls is not given here.
Assays:
Escherichia coli [1] = assay: Ratio of MIC for Escherichia coli K-12 KD2934 harboring gyrB K447E mutant gene to MIC for Escherichia coli K-12 KD1397 harboring wild type gyrB gene; assay type: functional
Method in brief: (§1)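 Isogenic E. coli K-12 tolC::Tn10 strains made by P1 transduction. Each grown in LB to mid-exponential phase, diluted to 10^{4-5} CFU/ml in LB tubes with drug, incubated overnight at 37°C. MIC = lowest concentration blocking visible growth. Ratio = mutant MIC divided by KD1397 (gyr+) MIC.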

Escherichia coli [2] = assay: Ratio of MIC for Escherichia coli K-12 KD2932 harboring gyrB D426N mutant gene to MIC for Escherichia coli K-12 KD1397 harboring wild type gyrB gene; assay type: functional; method in brief: as §1
Escherichia coli [3] = assay: Ratio of MIC for Escherichia coli K-12 KD2886 harboring gyrA A51V mutant gene to MIC for Escherichia coli K-12 KD1397 harboring wild type gyrA gene; assay type: functional; method in brief: as §1
Escherichia coli [4] = assay: Ratio of MIC for Escherichia coli K-12 KD2955 harboring gyrA D82A mutant gene to MIC for Escherichia coli K-12 KD1397 harboring wild type gyrA gene; assay type: functional; method in brief: as §1
Escherichia coli [5] = assay: Ratio of MIC for Escherichia coli K-12 KD2884 harboring gyrA A106H mutant gene to MIC for Escherichia coli K-12 KD1397 harboring wild type gyrA gene; assay type: functional; method in brief: as §1
Escherichia coli [6] = assay: Ratio of MIC for Escherichia coli K-12 KD2878 harboring gyrA A67S mutant gene to MIC for Escherichia coli K-12 KD1397 harboring wild type gyrA gene; assay type: functional; method in brief: as §1
Escherichia coli [7] = assay: Ratio of MIC for Escherichia coli K-12 KD2866 harboring gyrA D87Y mutant gene to MIC for Escherichia coli K-12 KD1397 harboring wild type gyrA gene
Escherichia coli [8] = assay: Ratio of MIC for Escherichia coli K-12 KD2864 harboring gyrA A84P mutant gene to MIC for Escherichia coli K-12 KD1397 harboring wild type gyrA gene; assay type: functional; method in brief: as §1
Escherichia coli [9] = assay: Ratio of MIC for Escherichia coli K-12 KD2880 harboring gyrA D87Y mutant gene to MIC for Escherichia coli K-12 KD1397 harboring wild type gyrA gene; assay type: functional; method in brief: as §1
Escherichia coli [10] = assay: Ratio of MIC for Escherichia coli K-12 KD2862 harboring gyrA S83L mutant gene to MIC for Escherichia coli K-12 KD1397 harboring wild type gyrA gene; assay type: functional; method in brief: as §1
Escherichia coli [11] = assay: Ratio of MIC for Escherichia coli K-12 KD2882 harboring gyrA G81C mutant gene to MIC for Escherichia coli K-12 KD1397 harboring wild type gyrA gene; assay type: functional; method in brief: as §1
Escherichia coli [12] = assay: Ratio of MIC for Escherichia coli K-12 KD2876 harboring gyrA S83W mutant gene to MIC for Escherichia coli K-12 KD1397 harboring wild type gyrA gene; assay type: functional; method in brief: as §1
Escherichia coli [13] = assay: Bactericidal activity against wild type Escherichia coli K-12 KD1397 at 10 times MIC; assay type: functional
Method in brief: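 Exponentially growing E. coli K-12 (tolC-deficient via Tn10, gyr+) in LB at 37°C was exposed to drug at 10× the MIC for the indicated times. Aliquots were diluted and plated on drug-free agar to count CFU. Survival is expressed as the fraction of CFU present when drug was added. MIC came from overnight broth tubes inoculated at 10^4-5 CFU/ml and read by eye.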

Escherichia coli [14] = assay: Antibacterial activity against wild type Escherichia coli K-12 KD1397 harboring gyr gene; assay type: functional
Method in brief: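 Broth MIC: E. coli K-12 tolC::Tn10 strain grown in LB to mid-exponential phase, diluted to 10^4-5 CFU/ml in tubes of LB containing drug, incubated overnight at 37°C; MIC = lowest concentration blocking visible growth.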

Escherichia coli [15] = assay: Bactericidal activity against wild type Escherichia coli K-12 KD1397 at 10 times MIC after 2 hrs; assay type: functional, organism-based
Method in brief: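 Wild-type KD1397 (tolC-deficient), exponential-phase LB culture, exposed to drug at 10× MIC for timed intervals or for 2 h. Samples diluted and plated on drug-free agar for CFU counts. Survival given as fraction of CFU at drug addition.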

Escherichia coli [16] = assay: Bactericidal activity against Escherichia coli K-12 KD2866 harboring gyrA D87Y mutant gene assessed as bacterial count at 10 times MIC; assay type: functional, organism-based
Escherichia coli [17] = assay: Bactericidal activity against Escherichia coli K-12 […] harboring gyrA D87Y mutant gene assessed as bacterial count at 10 times MIC after 2 hrs; assay type: functional, organism-based

CCC1CN(c2c(F)cc3c(=O)n(N)c(=O)n(C4CC4)c3c2OC)CCN1 (stereo not drawn)
Ratio (Escherichia coli [1]): <1 | Ratio (Escherichia coli [2]): 1

COc1c(N2CC[C@H](N)C2)c(F)cc2c(=O)n(N)c(=O)n(C3CC3)c12
Ratio (Escherichia coli [3]): 1 | Ratio (Escherichia coli [4]): 1 | Ratio (Escherichia coli [1]): <1 | Ratio (Escherichia coli [5]): 1 | Ratio (Escherichia coli [6]): 1 | Ratio (Escherichia coli [7]): 1 | Ratio (Escherichia coli [8]): 1 | Ratio (Escherichia coli [9]): 1 | Ratio (Escherichia coli [10]): 1 | Ratio (Escherichia coli [2]): 1 | Ratio (Escherichia coli [11]): 1 | Ratio (Escherichia coli [12]): 1

CCC1CN(c2c(F)cc3c(=O)[nH]c(=O)n(C4CC4)c3c2OC)CCN1 (stereo not drawn)
Ratio (Escherichia coli [1]): <1 | Ratio (Escherichia coli [2]): 1

COc1c(N2C[C@@H]3CCCN[C@@H]3C2)c(F)cc2c(=O)[nH]c(=O)n(C3CC3)c12
Ratio (Escherichia coli [1]): <1 | Ratio (Escherichia coli [2]): 1

CCC1CN(c2c(F)cc3c(=O)c(C(=O)O)cn(C4CC4)c3c2OC)CCN1 (stereo not drawn)
Ratio (Escherichia coli [1]): <1 | Ratio (Escherichia coli [2]): 2 | Activity (Escherichia coli [13]): Active | fold change (FC) (Escherichia coli [13]): 2

COc1c(N2CC[C@@H](CN)C2)c(F)cc2c(=O)c(C(=O)O)cn(C3CC3)c12
Ratio (Escherichia coli [1]): >1 | MIC (Escherichia coli [14]): 0.004 µg/mL (≈ 0.0107 µM) | Ratio (Escherichia coli [2]): 2

COc1c(N2CC[C@H](N)C2)c(F)cc2c(=O)[nH]c(=O)n(C3CC3)c12
Ratio (Escherichia coli [1]): <1 | Ratio (Escherichia coli [2]): 1

COc1c(N2C[C@@H]3CCCN[C@@H]3C2)c(F)cc2c(=O)n(N)c(=O)n(C3CC3)c12
Ratio (Escherichia coli [3]): 1 | Activity (Escherichia coli [15]): inactive | Ratio (Escherichia coli [4]): 1 | Ratio (Escherichia coli [1]): <1 | Ratio (Escherichia coli [5]): 1 | Ratio (Escherichia coli [6]): 1 | Ratio (Escherichia coli [7]): 1 | Ratio (Escherichia coli [8]): 1 | Ratio (Escherichia coli [9]): 1 | Ratio (Escherichia coli [10]): 1 | Ratio (Escherichia coli [2]): 1 | Ratio (Escherichia coli [11]): 1 | Ratio (Escherichia coli [12]): 1

COc1c(N2C[C@@H]3CCCN[C@@H]3C2)c(F)cc2c(=O)c(C(=O)O)cn(C3CC3)c12 [MOXIFLOXACIN]
Ratio (Escherichia coli [1]): <1 | Ratio (Escherichia coli [2]): 2

COc1c(N2CC[C@@H](CN)C2)c(F)cc2c(=O)n(N)c(=O)n(C3CC3)c12
Ratio (Escherichia coli [3]): 1 | Ratio (Escherichia coli [4]): 1 | Ratio (Escherichia coli [1]): <1 | Activity (Escherichia coli [16]): Active | MIC (Escherichia coli [14]): 0.7 µg/mL (≈ 1.93 µM) | Ratio (Escherichia coli [5]): 1 | Ratio (Escherichia coli [6]): 1 | Ratio (Escherichia coli [7]): 1 | Ratio (Escherichia coli [8]): 1 | Ratio (Escherichia coli [9]): 1 | Ratio (Escherichia coli [10]): 1 | Ratio (Escherichia coli [2]): <1 | Activity (Escherichia coli [17]): Active | Ratio (Escherichia coli [11]): 1 | Ratio (Escherichia coli [12]): 1 | Activity (Escherichia coli [13]): Active

COc1c(N2CC[C@H](N)C2)c(F)cc2c(=O)c(C(=O)O)cn(C3CC3)c12
Ratio (Escherichia coli [1]): >1 | MIC (Escherichia coli [14]): 0.016 µg/mL (≈ 0.0443 µM) | Ratio (Escherichia coli [2]): 2

COc1c(N2CC[C@@H](CN)C2)c(F)cc2c(=O)[nH]c(=O)n(C3CC3)c12
Ratio (Escherichia coli [1]): <1 | Ratio (Escherichia coli [2]): <1
